Legend:
[1] = tested on: Rattus norvegicus; experiment: Antiinflammatory activity against carrageenan-induced paw edema in Wistar rat assessed as inhibition of hind paw edema at 12.5 mg/kg, po administered 1 hr prior to carrageenan challenge measured after 3 hrs relative to control; type: functional
Outline: (§1)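 Wistar rats of either sex (250–300 g), fasted overnight, gavaged with compound in 0.5% methylcellulose. 1 h later, 0.1 mL 1% carrageenan injected subcutaneously into the plantar hind paw. Paw volume read by plethysmometer right after injection and 3 h later. Control edema set as 100, % inhibition from swelling difference. Groups of 8–10; Student's t-test.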

[2] = tested on: Mus musculus; experiment: Sedative activity in Swiss mouse assessed as inhibition of spontaneous locomotor activity at 50 mg/kg, po dose measured for every 5 mins up to 90 mins; type: organism-based; set-up: dose 50 mg/kg, route oral
Outline: (§2)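 Overnight-fasted mice given compound (0.5% methylcellulose) or vehicle by oral gavage, then housed singly in an activity cage. Locomotion auto-recorded in 5-min intervals for 90 min; pulses of the final 30 min scored. % inhibition versus controls; runs between 9.00 and 13.00; groups of 8–10; Student's t-test.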

[3] = tested on: Rattus norvegicus; experiment: Antiinflammatory activity against carrageenan-induced paw edema in Wistar rat assessed as inhibition of hind paw edema at 25 mg/kg, po administered 1 hr prior to carrageenan challenge measured after 3 hrs relative to control; type: functional; outline: as §1
[4] = tested on: Rattus norvegicus; experiment: Acute gastrolesivity in Wistar rat assessed as appearance of gastric damage at 200 mg/kg, po after 5 hrs; type: toxicity, organism-based, Stomach; set-up: dose 200 mg/kg, route oral; conditions: in vivo
Outline: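 Wistar rats (250–300 g), either sex, fasted overnight; compound suspended in 0.5% methylcellulose, single oral gavage at 200 mg kg^-1 (1 mL 100 g^-1). Stomachs excised 5 h later, fixed in 2% formalin, opened along greater curvature, examined by stereomicroscope by blinded observer. Reported as number of animals with gastric damage over treated animals (eight per group).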

[5] = tested on: Mus musculus; experiment: Analgesic activity in Swiss mouse assessed as inhibition of acetic acid-induced writhing response at 100 mg/kg, po administered 1 hr before acetic acid challenge measured for 30 mins relative to control; type: functional
Outline: (§3)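 Mice of either sex (25–35 g), fasted overnight, dosed by oral gavage with test agent suspended in 0.5% methylcellulose; controls got vehicle alone. Each hind-limb full extension counted as a writhe over 30 min after the noxious agent. % inhibition from treated vs control writhing; groups of 8–10; Student's t-test. Dosing starts at 100 mg/kg, then halved stepwise.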

[6] = tested on: Mus musculus; experiment: Analgesic activity in Swiss mouse assessed as inhibition of acetic acid-induced writhing response at 25 mg/kg, po administered 1 hr before acetic acid challenge measured for 30 mins relative to control; type: functional; outline: as §3
[7] = tested on: Mus musculus; experiment: Analgesic activity in Swiss mouse assessed as inhibition of acetic acid-induced writhing response at 50 mg/kg, po administered 1 hr before acetic acid challenge measured for 30 mins relative to control; type: functional; outline: as §3
[8] = tested on: Rattus norvegicus; experiment: Antiinflammatory activity against carrageenan-induced paw edema in Wistar rat assessed as inhibition of hind paw edema at 100 mg/kg, po administered 1 hr prior to carrageenan challenge measured after 3 hrs relative to control; type: functional; outline: as §1
[9] = tested on: Mus musculus; experiment: Analgesic activity in Swiss mouse assessed as inhibition of acetic acid-induced writhing response at 12.5 mg/kg, po administered 1 hr before acetic acid challenge measured for 30 mins relative to control; type: functional; outline: as §3
[10] = tested on: Rattus norvegicus; experiment: Antiinflammatory activity against carrageenan-induced paw edema in Wistar rat assessed as inhibition of hind paw edema at 50 mg/kg, po administered 1 hr prior to carrageenan challenge measured after 3 hrs relative to control; type: functional; outline: as §1
[11] = tested on: Rattus norvegicus; experiment: Antiinflammatory activity against carrageenan-induced paw edema in Wistar rat assessed as inhibition of hind paw edema at 6.25 mg/kg, po administered 1 hr prior to carrageenan challenge measured after 3 hrs relative to control; type: functional; outline: as §1
[12] = tested on: Mus musculus; experiment: Sedative activity in Swiss mouse assessed as inhibition of spontaneous locomotor activity at 100 mg/kg, po dose measured for every 5 mins up to 90 mins; type: organism-based; set-up: dose 100 mg/kg, route oral; outline: as §2

| Compound | inhibition in vivo at 12.5 mg/kg [1] [%] | inhibition at 50 mg/kg [2] [%] | inhibition in vivo at 25 mg/kg [3] [%] | Activity [4] | inhibition in vivo at 100 mg/kg [5] [%] | inhibition in vivo at 25 mg/kg [6] [%] | inhibition in vivo at 50 mg/kg [7] [%] | inhibition in vivo at 100 mg/kg [8] [%] | inhibition in vivo at 12.5 mg/kg [9] [%] | inhibition in vivo at 50 mg/kg [10] [%] | inhibition in vivo at 6.25 mg/kg [11] [%] | inhibition at 100 mg/kg [12] [%] |
| --- | --- | --- | --- | --- | --- | --- | --- | --- | --- | --- | --- | --- |
| CCN(CC)C(=O)c1c(NC(C)C)c2cccnc2n2c(C(C)C)nnc12 | 68 | 64 | 75 | Non-toxic | 83 | 33 | 54 | 81 | 0 | 75 | – | – |
| CCN(CC)C(=O)c1c(NCC(C)C)c2cccnc2n2c(C(C)C)nnc12 | 50 | – | 61 | Non-toxic | 100 | – | 33 | 70 | – | 66 | 27 | – |
| CCN1CCN(c2c(C(=O)N(CC)CC)c3ncc(C)n3c3ncccc23)CC1 | – | 46 | – | Non-toxic | 83 | 54 | 48 | 10 | 0 | – | – | 63 |
| CCc1nnc2c(C(=O)N(CC)CC)c(N(C)CC(C)C)c3cccnc3n12 | 8 | – | 28 | Non-toxic | 92 | – | 26 | 39 | – | 42 | – | 60 |
| CCN(CC)C(=O)c1c(N2CCN(CCO)CC2)c2cccnc2n2ccnc12 | – | – | – | Non-toxic | 41 | – | 12 | 0 | – | – | – | 39 |
| CCN(C)C(=O)c1c(NC(C)C)c2cccnc2n2c(C(C)C)nnc12 | – | – | – | Non-toxic | 82 | – | 0 | 46 | – | 0 | – | 96 |
| CCN(CC)C(=O)c1c(N2CCN(C)CC2)c2cccnc2n2c(C)cnc12 | – | 20 | – | Non-toxic | 85 | 83 | 86 | 0 | 21 | – | – | 80 |
| C=CCNc1c(C(=O)N(CC)CC)c2nnc(C(C)C)n2c2ncccc12 | 32 | – | 52 | Non-toxic | 79 | – | 28 | 60 | – | 49 | 25 | 64 |
| CCN(CC)C(=O)c1c(N2CCN(c3ccccc3OC)CC2)c2cccnc2n2ccnc12 | – | – | – | Non-toxic | 63 | – | 0 | 16 | – | – | – | 86 |
| CCCN(C)c1c(C(=O)N(CC)CC)c2nnc(C(C)C)n2c2ncccc12 | 44 | – | 42 | Non-toxic | 71 | – | 37 | 71 | – | 55 | 23 | 62 |
| CCN(CC)C(=O)c1c(NCC(C)C)c2cccnc2n2ccnc12 | – | 28 | – | Non-toxic | 71 | 48 | 48 | 0 | 0 | – | – | 68 |
| CCN(CC)C(=O)c1c(N2CCN(Cc3ccccc3)CC2)c2cccnc2n2ccnc12 | – | – | – | Non-toxic | 46 | – | 0 | 26 | – | 10 | – | 42 |
| CCN(CC)C(=O)c1c(N2CCN(C)CC2)c2cccnc2n2c(N(C)C)cnc12 | – | 30 | – | Non-toxic | 83 | – | 16 | 0 | – | – | – | 44 |
| CCN1CCN(c2c(C(=O)N(CC)CC)c3nccn3c3ncccc23)CC1 | – | – | – | Non-toxic | 80 | – | 30 | 5 | – | – | – | 67 |
| CCOC(=O)c1cn2c(n1)c(C(=O)N(CC)CC)c(N1CCN(C)CC1)c1cccnc12 | – | – | – | Non-toxic | 75 | – | 2 | 0 | – | – | – | 0 |
| CCN(CC)C(=O)c1c(NC)c2cccnc2n2c(C)cnc12 | – | – | – | Non-toxic | 73 | – | 0 | 38 | – | 20 | – | 55 |
| CCNc1c(C(=O)N(CC)CC)c2nccn2c2ncccc12 | 0 | – | 25 | Non-toxic | 60 | – | 2 | 29 | – | 26 | – | 89 |
| CC(C)CNc1c(C(=O)N2CCN(C)CC2)c2nnc(C(C)C)n2c2ncccc12 | – | – | – | Non-toxic | 48 | – | 29 | 0 | – | – | – | 0 |
| CCN(CC)C(=O)c1c(N2CCN(Cc3ccccc3)CC2)c2cccnc2n2c(C)cnc12 | – | – | – | – | 17 | – | – | 0 | – | – | – | – |
| CCN(CC)C(=O)c1c(NCC(C)C)c2cccnc2n2c(C)cnc12 | – | – | – | – | 0 | – | – | 0 | – | – | – | – |
| CCN(CC)C(=O)c1c(N2CCN(C)CC2)c2cccnc2n2ccnc12 | – | 41 | – | Non-toxic | 80 | 56 | 74 | 0 | 32 | – | – | 77 |
